{"source": "ChEMBL document CHEMBL5705905", "about": "“Pharmacological targeting of kinases MST1 and MST2 augments tissue repair and regeneration” (Sci Transl Med, 2016)", "key": {"[1]": {"biological_target": "Serine/threonine-protein kinase PAK 6 (Homo sapiens) (UniProt Q9NQU5)", "sequence (Q9NQU5 whole entry, looked up)": "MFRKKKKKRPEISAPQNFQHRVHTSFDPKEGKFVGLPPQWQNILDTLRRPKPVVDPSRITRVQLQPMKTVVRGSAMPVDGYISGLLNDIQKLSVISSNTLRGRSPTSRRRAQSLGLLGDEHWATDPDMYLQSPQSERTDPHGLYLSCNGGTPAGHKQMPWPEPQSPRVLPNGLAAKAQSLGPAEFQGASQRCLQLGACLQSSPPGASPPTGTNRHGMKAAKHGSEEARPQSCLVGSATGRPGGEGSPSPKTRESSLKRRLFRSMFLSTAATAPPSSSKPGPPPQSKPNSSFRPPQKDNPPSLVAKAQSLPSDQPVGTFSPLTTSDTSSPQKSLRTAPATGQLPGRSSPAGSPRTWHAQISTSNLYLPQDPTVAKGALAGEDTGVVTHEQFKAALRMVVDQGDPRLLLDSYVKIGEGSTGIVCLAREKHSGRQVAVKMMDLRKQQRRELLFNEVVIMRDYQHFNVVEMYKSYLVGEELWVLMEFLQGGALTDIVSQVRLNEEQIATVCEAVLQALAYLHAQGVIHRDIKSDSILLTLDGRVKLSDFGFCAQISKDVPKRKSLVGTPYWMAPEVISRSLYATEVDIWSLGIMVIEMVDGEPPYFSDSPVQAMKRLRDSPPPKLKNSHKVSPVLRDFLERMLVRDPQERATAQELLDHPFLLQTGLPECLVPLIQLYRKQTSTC", "test": "Inhibition of PAK6 (unknown origin) assessed as remaining activity at 1 uM by Kinome scan method relative to control"}, "[2]": {"biological_target": "Phosphatidylinositol 4-phosphate 5-kinase type-1 gamma (Homo sapiens, UniProt O60331)", "test": "Binding affinity to PIP5K1C (unknown origin) assessed as dissociation constant"}, "[3]": {"system": "eIF-2-alpha kinase GCN2 (Homo sapiens), Q9P2K8 [S808G]", "test": "Inhibition of GCN2 S808G mutant kinase domain 2 (unknown origin) assessed as remaining activity at 1 uM by Kinome scan method relative to control"}, "[4]": {"biological_target": "Non-receptor tyrosine-protein kinase TYK2 (Homo sapiens, UniProt P29597)", "test": "Binding affinity to TYK2 JH1domain-catalytic (unknown origin) assessed as dissociation constant"}, "[5]": {"biological_target": "Tyrosine-protein kinase ABL1 (Homo sapiens) (UniProt P00519)", "sequence (P00519 whole entry)": "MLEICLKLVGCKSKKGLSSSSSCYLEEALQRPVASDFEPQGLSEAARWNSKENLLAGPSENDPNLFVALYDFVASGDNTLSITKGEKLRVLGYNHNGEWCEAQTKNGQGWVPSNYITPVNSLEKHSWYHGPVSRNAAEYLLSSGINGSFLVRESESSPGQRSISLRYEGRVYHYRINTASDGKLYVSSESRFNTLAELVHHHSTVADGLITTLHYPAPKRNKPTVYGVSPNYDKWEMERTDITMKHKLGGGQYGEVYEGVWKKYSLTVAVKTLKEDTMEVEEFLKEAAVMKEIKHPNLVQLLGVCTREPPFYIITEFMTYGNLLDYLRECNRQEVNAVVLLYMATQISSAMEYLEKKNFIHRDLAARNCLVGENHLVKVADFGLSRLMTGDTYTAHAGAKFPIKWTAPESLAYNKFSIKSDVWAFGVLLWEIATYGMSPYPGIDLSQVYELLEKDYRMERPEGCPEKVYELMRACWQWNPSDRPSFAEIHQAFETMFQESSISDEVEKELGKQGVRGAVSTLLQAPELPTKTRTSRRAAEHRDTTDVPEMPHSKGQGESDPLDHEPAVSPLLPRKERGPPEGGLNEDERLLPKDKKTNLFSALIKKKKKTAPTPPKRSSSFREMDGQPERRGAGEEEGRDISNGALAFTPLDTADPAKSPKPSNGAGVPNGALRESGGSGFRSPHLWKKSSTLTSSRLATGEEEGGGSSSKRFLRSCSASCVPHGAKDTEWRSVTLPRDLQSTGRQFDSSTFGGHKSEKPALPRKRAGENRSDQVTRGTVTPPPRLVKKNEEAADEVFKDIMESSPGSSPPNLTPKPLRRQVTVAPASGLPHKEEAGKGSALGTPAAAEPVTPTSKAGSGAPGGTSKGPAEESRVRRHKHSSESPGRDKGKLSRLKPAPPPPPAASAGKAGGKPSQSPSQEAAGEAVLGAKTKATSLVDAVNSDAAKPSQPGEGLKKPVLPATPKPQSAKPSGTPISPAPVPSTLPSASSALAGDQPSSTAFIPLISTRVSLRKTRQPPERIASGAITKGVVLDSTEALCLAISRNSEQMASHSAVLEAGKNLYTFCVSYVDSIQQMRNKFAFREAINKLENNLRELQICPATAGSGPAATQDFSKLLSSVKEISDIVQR", "test": "Inhibition of ABL1 (unknown origin) assessed as remaining activity at 1 uM by Kinome scan method relative to control", "summary_of_the_method": "(§1)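 Active-site-dependent competition-binding (KINOMEscan) panel of 468 kinases, test compound at 1 μM (from a 10 mM DMSO stock). Read-out is ctrl% = (test signal − positive control signal)/(negative control signal − positive control signal) × 100. DMSO is the negative control (100%) and a control compound is the positive control (0%). Lower ctrl% means tighter binding.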"}, "[6]": {"biological_target": "Tyrosine-protein kinase Blk (Homo sapiens) (UniProt P51451)", "sequence (P51451 2-505 limits assumed)": "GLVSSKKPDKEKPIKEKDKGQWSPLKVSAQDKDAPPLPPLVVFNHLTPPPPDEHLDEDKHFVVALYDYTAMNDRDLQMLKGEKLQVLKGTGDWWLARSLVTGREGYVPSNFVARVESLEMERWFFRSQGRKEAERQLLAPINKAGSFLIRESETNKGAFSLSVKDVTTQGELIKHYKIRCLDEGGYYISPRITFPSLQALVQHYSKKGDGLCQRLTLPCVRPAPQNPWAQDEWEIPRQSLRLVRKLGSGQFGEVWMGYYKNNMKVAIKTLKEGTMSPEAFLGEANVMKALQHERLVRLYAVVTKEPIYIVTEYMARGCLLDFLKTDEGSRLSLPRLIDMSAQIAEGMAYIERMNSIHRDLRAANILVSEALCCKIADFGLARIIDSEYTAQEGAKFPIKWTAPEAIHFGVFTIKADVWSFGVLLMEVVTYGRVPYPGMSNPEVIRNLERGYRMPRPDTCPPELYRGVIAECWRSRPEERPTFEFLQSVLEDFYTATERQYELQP", "test": "Inhibition of BLK (unknown origin) assessed as remaining activity at 1 uM by Kinome scan method relative to control", "summary_of_the_method": "as §1"}, "[7]": {"biological_target": "Mitogen-activated protein kinase 10 (Homo sapiens) (UniProt P53779)", "test": "Inhibition of JNK3 (unknown origin) assessed as remaining activity at 1 uM by Kinome scan method relative to control"}, "[8]": {"biological_target": "Serine/threonine-protein kinase 26 (Homo sapiens, UniProt Q9P289)", "test": "Inhibition of MST4 (unknown origin) assessed as remaining activity at 1 uM by Kinome scan method relative to control"}, "[9]": {"test": "Cmax in male Sprague-Dawley rat at 5 mg/kg, iv measured for 24 hrs by LC-MS/MS analysis", "format": "ADME, organism-based", "conditions": "in vivo", "summary_of_the_method": "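Sprague-Dawley rats, single intravenous or oral dose. Parameters (half-life, AUC, bioavailability) reported in a supplementary table.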"}, "[10]": {"system": "Mast/stem cell growth factor receptor Kit (Homo sapiens), P10721 [D816V]", "test": "Inhibition of KIT D816V mutant (unknown origin) assessed as remaining activity at 1 uM by Kinome scan method relative to control"}, "[11]": {"biological_target": "Serine/threonine-protein kinase D1 (Homo sapiens) (UniProt Q15139)", "test": "Inhibition of PRKD1 (unknown origin) assessed as remaining activity at 1 uM by Kinome scan method relative to control"}, "[12]": {"biological_target": "Mitogen-activated protein kinase kinase kinase 12 (Homo sapiens) (UniProt Q12852)", "sequence (Q12852 whole entry)": "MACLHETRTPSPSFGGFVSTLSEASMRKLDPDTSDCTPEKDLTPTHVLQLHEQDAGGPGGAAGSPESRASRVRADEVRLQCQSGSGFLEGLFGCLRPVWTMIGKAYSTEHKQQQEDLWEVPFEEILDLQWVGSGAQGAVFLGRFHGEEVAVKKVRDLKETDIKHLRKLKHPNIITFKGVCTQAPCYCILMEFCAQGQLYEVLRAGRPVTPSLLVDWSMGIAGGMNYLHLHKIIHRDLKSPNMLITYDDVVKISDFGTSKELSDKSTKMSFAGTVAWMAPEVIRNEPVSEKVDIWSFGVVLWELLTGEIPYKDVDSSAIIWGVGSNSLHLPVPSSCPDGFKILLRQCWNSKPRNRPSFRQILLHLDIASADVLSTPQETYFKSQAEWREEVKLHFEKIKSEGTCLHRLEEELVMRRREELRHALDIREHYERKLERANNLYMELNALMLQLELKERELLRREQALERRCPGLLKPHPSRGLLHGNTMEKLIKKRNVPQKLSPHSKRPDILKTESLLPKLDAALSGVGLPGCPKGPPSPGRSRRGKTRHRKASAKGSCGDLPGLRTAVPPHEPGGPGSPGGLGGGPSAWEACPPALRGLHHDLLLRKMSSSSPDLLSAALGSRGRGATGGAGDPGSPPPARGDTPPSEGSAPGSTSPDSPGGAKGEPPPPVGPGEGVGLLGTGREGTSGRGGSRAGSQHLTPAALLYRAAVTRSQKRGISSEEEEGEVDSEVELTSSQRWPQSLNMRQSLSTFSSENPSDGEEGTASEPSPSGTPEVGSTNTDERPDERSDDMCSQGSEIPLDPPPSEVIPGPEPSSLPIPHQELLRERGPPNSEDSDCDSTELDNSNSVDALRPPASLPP", "test": "Inhibition of DLK (unknown origin) assessed as remaining activity at 1 uM by Kinome scan method relative to control"}, "[13]": {"biological_target": "Maternal embryonic leucine zipper kinase (Homo sapiens) (UniProt Q14680)", "test": "Inhibition of MELK (unknown origin) assessed as remaining activity at 1 uM by Kinome scan method relative to control"}, "[14]": {"biological_target": "Mitogen-activated protein kinase kinase kinase kinase 2 (Homo sapiens) (UniProt Q12851)", "test": "Inhibition of MAP4K2 (unknown origin) assessed as remaining activity at 1 uM by Kinome scan method relative to control"}, "[15]": {"biological_target": "Mitogen-activated protein kinase 13 (Homo sapiens) (UniProt O15264)", "test": "Inhibition of P38delta (unknown origin) assessed as remaining activity at 1 uM by Kinome scan method relative to control"}, "[16]": {"test": "Acute toxicity in wild-type mouse assessed as ratio of liver weight to body weight at 1 mg/kg,ip administrated twice daily for 6 days", "format": "organism-based", "conditions": "in vivo, 144 h, time 6 day", "summary_of_the_method": "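Wild-type mice underwent two-thirds partial hepatectomy with vehicle or 1 mg/kg i.p. twice per day, starting with a dose before surgery. Liver/body weight ratio was followed over postoperative days, n = 5; means ± SD.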"}, "[17]": {"system": "Receptor-type tyrosine-protein kinase FLT3 (Homo sapiens), P36888 [D835Y]", "test": "Inhibition of FLT3 D835Y mutant (unknown origin) assessed as remaining activity at 1 uM by Kinome scan method relative to control"}, "[18]": {"biological_target": "Tyrosine-protein kinase JAK1 (Homo sapiens, UniProt P23458)", "test": "Inhibition of JAK1 JH2domain-pseudokinase (unknown origin) in presence of ATP by enzymatic assay"}, "[19]": {"system": "Tyrosine-protein kinase ABL1 (Homo sapiens), P00519 [E255K]", "sequence (P00519 whole entry E255K)": "as the sequence (P00519 whole entry) above, with E255K counted along it", "test": "Inhibition of phosphorylated ABL1 E255K mutant (unknown origin) assessed as remaining activity at 1 uM by Kinome scan method relative to control"}, "[20]": {"system": "Phosphatidylinositol 4,5-bisphosphate 3-kinase catalytic subunit alpha isoform (Homo sapiens), P42336 [E545A]", "test": "Inhibition of PIK3CA E545A mutant (unknown origin) assessed as remaining activity at 1 uM by Kinome scan method relative to control"}, "Primary hepatocyte": {"system": "Primary hepatocyte", "test": "Inhibition of MST1/2 (unknown origin) in mouse Primary hepatocyte cells assessed as H2O2 stimulated MST1/2 autophosphorylation level at 1 to 3 uM by immunoblot analysis", "format": "cell-based", "conditions": "dose 1-3 µM"}, "[21]": {"biological_target": "Proto-oncogene tyrosine-protein kinase ROS (Homo sapiens) (UniProt P08922)", "test": "Inhibition of ROS1 (unknown origin) assessed as remaining activity at 1 uM by Kinome scan method relative to control"}, "[22]": {"biological_target": "Megakaryocyte-associated tyrosine-protein kinase (Homo sapiens) (UniProt P42679)", "test": "Inhibition of CTK (unknown origin) assessed as remaining activity at 1 uM by Kinome scan method relative to control", "summary_of_the_method": "(§2)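 Active-site-dependent competition-binding profiling (KINOMEscan) at 1 μM against a 468-kinase panel; compound supplied from a 10 mM DMSO stock. Read-out is ctrl% = (test signal − positive control signal)/(negative control signal − positive control signal) × 100. DMSO is the negative control (100%) and a control compound the positive control (0%). Lower ctrl% means tighter binding.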"}, "[23]": {"biological_target": "Calcium/calmodulin-dependent protein kinase type II subunit delta (Homo sapiens) (UniProt Q13557)", "test": "Inhibition of CAMK2D (unknown origin) assessed as remaining activity at 1 uM by Kinome scan method relative to control", "summary_of_the_method": "as §2"}, "[24]": {"biological_target": "Mitogen-activated protein kinase kinase kinase 14 (Homo sapiens) (UniProt Q99558)", "sequence (Q99558 whole entry, looked up)": "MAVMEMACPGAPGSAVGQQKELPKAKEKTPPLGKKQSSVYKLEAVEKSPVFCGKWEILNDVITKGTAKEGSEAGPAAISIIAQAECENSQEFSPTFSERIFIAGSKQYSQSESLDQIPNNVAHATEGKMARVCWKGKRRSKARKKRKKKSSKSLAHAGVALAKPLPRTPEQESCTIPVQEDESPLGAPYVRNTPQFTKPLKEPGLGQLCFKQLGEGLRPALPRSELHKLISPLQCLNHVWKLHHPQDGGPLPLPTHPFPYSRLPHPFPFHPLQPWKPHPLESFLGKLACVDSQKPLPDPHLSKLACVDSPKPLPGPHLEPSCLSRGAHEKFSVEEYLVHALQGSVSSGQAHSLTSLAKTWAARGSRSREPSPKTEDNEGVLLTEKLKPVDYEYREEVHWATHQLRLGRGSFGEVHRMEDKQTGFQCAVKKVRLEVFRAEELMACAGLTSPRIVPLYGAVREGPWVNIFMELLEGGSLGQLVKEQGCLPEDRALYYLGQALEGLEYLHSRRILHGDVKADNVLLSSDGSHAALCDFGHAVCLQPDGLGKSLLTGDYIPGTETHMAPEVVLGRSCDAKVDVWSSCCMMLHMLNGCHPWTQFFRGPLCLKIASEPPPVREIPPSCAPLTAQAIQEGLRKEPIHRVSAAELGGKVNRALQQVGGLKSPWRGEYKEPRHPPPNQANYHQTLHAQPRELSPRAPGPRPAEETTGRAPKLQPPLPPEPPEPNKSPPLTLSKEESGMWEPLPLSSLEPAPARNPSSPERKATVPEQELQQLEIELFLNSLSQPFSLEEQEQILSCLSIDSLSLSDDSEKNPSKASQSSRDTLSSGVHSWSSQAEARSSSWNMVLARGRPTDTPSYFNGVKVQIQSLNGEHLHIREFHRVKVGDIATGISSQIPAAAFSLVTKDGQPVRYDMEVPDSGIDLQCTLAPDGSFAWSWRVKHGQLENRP", "test": "Inhibition of NIK (unknown origin) assessed as remaining activity at 1 uM by Kinome scan method relative to control"}, "[25]": {"biological_target": "Mast/stem cell growth factor receptor Kit (Homo sapiens) (UniProt P10721)", "test": "Inhibition of KIT (unknown origin) assessed as remaining activity at 1 uM by Kinome scan method relative to control"}, "[26]": {"biological_target": "Dual serine/threonine and tyrosine protein kinase (Homo sapiens) (UniProt Q6XUX3)", "sequence (Q6XUX3 whole entry)": "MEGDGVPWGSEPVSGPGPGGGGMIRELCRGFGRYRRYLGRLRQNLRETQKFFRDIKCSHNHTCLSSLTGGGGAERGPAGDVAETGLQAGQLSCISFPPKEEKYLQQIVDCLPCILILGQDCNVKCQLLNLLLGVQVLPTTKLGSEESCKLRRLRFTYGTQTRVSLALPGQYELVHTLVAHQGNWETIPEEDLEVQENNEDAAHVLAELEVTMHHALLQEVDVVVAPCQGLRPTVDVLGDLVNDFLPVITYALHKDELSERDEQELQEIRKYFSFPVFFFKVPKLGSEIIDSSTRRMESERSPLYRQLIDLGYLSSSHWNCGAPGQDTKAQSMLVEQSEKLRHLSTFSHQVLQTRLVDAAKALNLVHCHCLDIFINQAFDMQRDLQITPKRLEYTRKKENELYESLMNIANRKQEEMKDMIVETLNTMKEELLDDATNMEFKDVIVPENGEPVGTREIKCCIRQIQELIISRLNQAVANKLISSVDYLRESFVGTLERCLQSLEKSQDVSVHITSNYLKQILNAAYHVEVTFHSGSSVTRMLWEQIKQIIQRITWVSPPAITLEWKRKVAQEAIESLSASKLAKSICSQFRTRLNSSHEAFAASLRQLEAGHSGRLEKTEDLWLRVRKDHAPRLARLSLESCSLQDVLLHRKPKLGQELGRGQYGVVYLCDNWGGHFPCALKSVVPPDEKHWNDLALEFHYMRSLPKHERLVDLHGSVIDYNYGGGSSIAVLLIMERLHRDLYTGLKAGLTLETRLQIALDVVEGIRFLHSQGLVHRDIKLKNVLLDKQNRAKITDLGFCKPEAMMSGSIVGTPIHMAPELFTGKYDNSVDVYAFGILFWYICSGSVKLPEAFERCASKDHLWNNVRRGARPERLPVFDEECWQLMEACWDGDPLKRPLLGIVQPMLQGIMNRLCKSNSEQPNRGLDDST", "test": "Inhibition of RIPK5 (unknown origin) assessed as remaining activity at 1 uM by Kinome scan method relative to control"}, "Mus musculus": {"system": "Mus musculus", "test": "Protection against APAP induced liver injury in mouse assessed as cell death at 1 mg/kg, ip administered at 1.5 hrs in the presence of NAC relative to control", "format": "functional"}}, "note": "Active and inactive are the calls of the source. No cut-off for these calls is given here.", "data": [{"compound": "CN1C(=O)c2sccc2N(C)c2nc(Nc3ccc(S(N)(=O)=O)cc3)ncc21", "values": [{"measurement": "Activity", "setting": "[1]", "result": 100, "unit": "%"}, {"measurement": "Kd", "setting": "[2]", "result": 77, "unit": "nM"}, {"measurement": "Activity", "setting": "[3]", "result": 100, "unit": "%"}, {"measurement": "Kd", "setting": "[4]", "result": 5, "unit": "nM"}, {"measurement": "Activity", "setting": "[5]", "result": 21, "unit": "%"}, {"measurement": "Activity", "setting": "[6]", "result": 96, "unit": "%"}, {"measurement": "Activity", "setting": "[7]", "result": 82, "unit": "%"}, {"measurement": "Activity", "setting": "[8]", "result": 0.6, "unit": "%"}, {"measurement": "Cmax", "setting": "[9]", "result": 1140, "unit": "ng/mL"}, {"measurement": "Activity", "setting": "[10]", "result": 94, "unit": "%"}, {"measurement": "Activity", "setting": "[11]", "result": 98, "unit": "%"}, {"measurement": "Activity", "setting": "[12]", "result": 85, "unit": "%"}, {"measurement": "Activity", "setting": "[13]", "result": 100, "unit": "%"}, {"measurement": "Activity", "setting": "[14]", "result": 77, "unit": "%"}, {"measurement": "Activity", "setting": "[15]", "result": 94, "unit": "%"}, {"measurement": "Activity", "setting": "[16]", "result": "Non-Toxic"}, {"measurement": "Activity", "setting": "[17]", "result": 86, "unit": "%"}, {"measurement": "IC50", "setting": "[18]", "result": 38.7, "unit": "nM"}, {"measurement": "Activity", "setting": "[19]", "result": 11, "unit": "%"}, {"measurement": "Activity", "setting": "[20]", "result": 81, "unit": "%"}, {"measurement": "inhibition", "setting": "Primary hepatocyte", "result": "Active"}, {"measurement": "Activity", "setting": "[21]", "result": 100, "unit": "%"}, {"measurement": "Activity", "setting": "[22]", "result": 59, "unit": "%"}, {"measurement": "Activity", "setting": "[23]", "result": 100, "unit": "%"}, {"measurement": "Activity", "setting": "[24]", "result": 58, "unit": "%"}, {"measurement": "Activity", "setting": "[25]", "result": 100, "unit": "%"}, {"measurement": "Activity", "setting": "[26]", "result": 45, "unit": "%"}, {"measurement": "Activity", "setting": "Mus musculus", "result": 100, "unit": "%"}]}]}
